Measurements as given in ChEMBL document CHEMBL2321739, “Discovery of a novel small molecule inhibitor targeting the frataxin/ubiquitin interaction via structure-based virtual screening and bioassays” (J Med Chem, 2013).
Numbering of substitutions follows the chain as printed. pIC50: −log10 of the molar value. The source made the active and inactive calls. The calls are words filed in the database; no cut-off is given here. Peptide text beside a SMILES is read from it. * marks the point of attachment. Cbz = O=C(OCc1ccccc1)*

Legend:
[1] = system: Calu-6; assay: Inhibition of recombinant His-tagged Frataxin (unknown origin)/GST-tagged mono ubiquitin interaction expressed in human Calu6 cells assessed as presence of frataxin signal at 10 uM after 18 hrs by GST pull down-based Western blotting analysis; format: cell-based
Method in brief: (§1)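 Calu-6 cells transfected with His-frataxin or His-K147R. From 24 h post-transfection, cells received 10 µM MG132 for 18 h, or compound for 3 days with MG132 added for the last 18 h. Lysate (500 µg) pulled down with 5 µg GST-monoUb or GST on GSH-sepharose, 4 h at 4 °C, pH 7.5 buffer. Eluates blotted with anti-His and quantified by densitometry as % of control. IC50 obtained by four-parameter logistic fit; at least three independent experiments.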

[2] = system: T1, Frataxin, mitochondrial (Homo sapiens), Q16595 [K147R]; assay: Inhibition of recombinant GST-tagged mono ubiquitin/His-tagged Frataxin K147R mutant (unknown origin) interaction expressed in human Calu6 cells assessed as presence of frataxin signal at 10 uM after 18 hrs by GST pull down-based Western blotting analysis; format: cell-based; details: Calu-6; method in brief: as §1
T1 sequence (whole entry): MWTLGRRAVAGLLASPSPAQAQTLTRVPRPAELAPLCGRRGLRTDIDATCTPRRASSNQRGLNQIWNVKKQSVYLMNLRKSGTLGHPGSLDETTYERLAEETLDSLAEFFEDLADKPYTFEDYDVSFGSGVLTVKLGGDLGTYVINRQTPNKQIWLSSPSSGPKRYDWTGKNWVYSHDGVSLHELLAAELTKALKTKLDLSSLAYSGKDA

[3] = system: Calu-6; assay: Inhibition of His-tagged Frataxin (unknown origin)/HA-tagged Ubiquitin interaction expressed in human Calu6 cells assessed as accumulation of monoUB-tagged frataxin (1-210) precursor at 10 uM after 18 hrs by immunoprecipitation assay; format: cell-based
Method in brief: (§2)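 Calu-6 cells cotransfected with His-frataxin and HA-Ub, then treated with 10 µM MG132 for 18 h starting 24 h after transfection. Frataxin immunoprecipitated from 1.5 mg extract using anti-frataxin on protein A/G beads (4 °C, 12 h). Precipitates run on 12% SDS-PAGE and blotted with anti-Ub. Three independent experiments.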

[4] = system: Calu-6; assay: Inhibition of His6-tagged Frataxin (unknown origin)/HA-tagged Ubiquitin interaction expressed in human Calu6 cells assessed as accumulation of frataxin at 10 uM after 18 hrs by immunoprecipitation assay; format: cell-based; method in brief: as §2
[5] = system: Calu-6; assay: Inhibition of His-tagged Frataxin (unknown origin)/Ubiquitin interaction expressed in human Calu6 cells assessed as increase in frataxin (1-210) precursor level at 10 uM after 18 hrs by Western blotting analysis; format: cell-based
Method in brief: (§3)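 Calu-6 cells (DMEM with glutamax, 10% FBS) transiently transfected with His-frataxin. From 24 h post-transfection, treated with 10 µM proteasome inhibitor for 18 h or 50 µM compound for 3 days. Extracts (50 µg) resolved on 15% SDS gels and immunoblotted with anti-frataxin using ECL detection. Band levels quantified by PhosphorImager and normalized to tubulin. Three independent experiments.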

[6] = (§4) Inhibition of human His-tagged Frataxin/GST-tagged mono ubiquitin interaction expressed in human Calu6 cells after 3 days by GST pull down-based Western blot analysis; format: cell-based; details: calu-6; method in brief: as §1
[7] = system: Calu-6; assay: as §4; format: cell-based; method in brief: as §1
[8] = system: Calu-6; assay: Cytotoxicity against human Calu6 cells assessed as cell viability up to 100 uM; format: cell-based
[9] = system: Calu-6; assay: Inhibition of human His-tagged Frataxin/Ubiquitin interaction expressed in human Calu6 cells assessed as increase in mature frataxin (81-210) level at 50 uM after 3 days by Western blotting analysis; format: cell-based; method in brief: as §3
[10] = target: T2, Frataxin, mitochondrial (Homo sapiens) (UniProt Q16595); assay: Binding affinity to recombinant His-tagged frataxin (unknown origin) at 1 uM at 37 degC by UF-LC/MS analysis relative to control
T2 sequence (whole entry): T1 sequence (whole entry) with R147K
Method in brief: (§5)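 His-frataxin recombinant protein (E. coli-expressed, Ni-NTA purified), 1 µM, incubated with ligand at 1 µM in 100 mM Tris-HCl pH 7.5, 50 mM KCl, 5 mM MgCl2, DMSO ≤2%, for 60 min at 25 or 37 °C. Unbound ligand removed by ultrafiltration and washing. Bound ligand dissociated in methanol and quantified by LC/MS (ESI positive). Ratio of peak area with active vs heat-denatured (90 °C, 1 h) protein. Duplicate assays, each analyzed twice.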

[11] = target: T2, Frataxin, mitochondrial (Homo sapiens); assay: Binding affinity to recombinant His-tagged frataxin (unknown origin) at 1 uM at 25 degC by UF-LC/MS analysis relative to control; method in brief: as §5

| Structure (SMILES) | pIC50 [6] | inhibition [7] | further results |
| --- | --- | --- | --- |
| CC(C)C[C@@H](C=O)NC(=O)[C@H](CC(C)C)NC(=O)[C@H](CC(C)C)NC(=O)OCc1ccccc1 (Cbz-Leu-Leu-Leu-aldehyde) |  |  | inhibition [1]: Active; inhibition [2]: inactive; inhibition [3]: Active; inhibition [4]: Active; inhibition [5]: Active |
| COc1ccc(C(c2cc3c(cc2O)OCO3)N2CCOCC2)cc1 (stereo not drawn) | 4.19 | Dose-dependent effect |  |
| Oc1ccccc1C(c1cc2c(cc1O)OCO2)N1CCOCC1 (stereo not drawn) | 4.10 | Dose-dependent effect |  |
| COc1cccc(C(c2cc3c(cc2O)OCO3)N2CCOCC2)c1OC (single isomer, unassigned; (+)) [listing 1 of 2 here] | 4.35 |  | Activity [8]: Non-toxic |
| CC(C)C[C@H](NC(=O)[C@H](Cc1ccccc1)NC(=O)c1cnccn1)B(O)O |  |  | inhibition [5]: Active |
| COc1ccc(C(c2cc3c(cc2O)OCO3)N2CCCC2)cc1 (stereo not drawn) | 4.01 | Dose-dependent effect |  |
| COc1ccc(C(c2cc3c(cc2O)OCO3)N2CCOCC2)cc1OC (stereo not drawn) | 4.70 | Dose-dependent effect |  |
| COc1cccc(C(c2cc3c(cc2O)OCO3)N2CCOCC2)c1OC (single isomer, unassigned; (-)) |  |  | inhibition [9]: inactive |
| COc1cc(OC)c(C(c2cc3c(cc2O)OCO3)N2CCOCC2)c(OC)c1 (stereo not drawn) | 4.28 | Dose-dependent effect |  |
| COc1ccc(C(c2cc3c(cc2O)OCO3)N2CCOCC2)c(OC)c1 (stereo not drawn) | 4.36 | Dose-dependent effect |  |
| COc1cccc(C(c2cc3c(cc2O)OCO3)N2CCOCC2)c1OC (single isomer, unassigned; (+)) [listing 2 of 2 here] |  | Dose-dependent effect | fold change (FC) [10]: 3.32; fold change (FC) [11]: 3.7; inhibition [9]: Active |
| Oc1cc2c(cc1C(c1ccc3c(c1)OCO3)N1CCOCC1)OCO2 (stereo not drawn) | 4.15 | Dose-dependent effect |  |
| COc1cccc(C(c2cc3c(cc2O)OCO3)N2CCOCC2)c1O (stereo not drawn) | 4.54 | Dose-dependent effect |  |
| COc1cccc(C(c2cc3c(cc2O)OCO3)N2CCOCC2)c1OC (racemic) |  |  | inhibition [9]: Active |
| Oc1cc2c(cc1C(c1ccc(F)cc1)N1CCOCC1)OCO2 (stereo not drawn) | 4.17 | Dose-dependent effect |  |
| Oc1cc2c(cc1C(c1ccc(Cl)cc1)N1CCOCC1)OCO2 (stereo not drawn) | 4.17 | Dose-dependent effect |  |
| COc1ccc(C(c2cc3c(cc2O)OCO3)N2CCCCC2)cc1 (stereo not drawn) | 4.09 | Dose-dependent effect |  |
| CN(C)c1ccc(C(c2cc3c(cc2O)OCO3)N2CCOCC2)cc1 (stereo not drawn) | 4.09 | Dose-dependent effect |  |
